Laboratory results reported in paper PMC8500343 (Pharmacology Research & Perspectives, 2021).
“And” between values parts separate entries of the source, which are not always exact repeats. Identical values can stand only once. Like-named read-outs stand apart in the source and are kept apart here.

Experiments:
[1] = Bioequivalence part; format: in vivo, human (healthy adult subjects); settings: for t 1/2 / AUC(0-t) / AUC(0-inf): mean (SD); for AUC(0-t): AUC0–last; for AUC(0-inf): AUC0–∞; for Geometric means ratio, AUC0–last / Geometric means ratio, AUC0–∞ / Geometric means ratio, C max: Group 1, FDC vs. free combination, Treatment A/B, fasted; for CVw (intrasubject coefficient of variation), AUC0–last / CVw (intrasubject coefficient of variation), AUC0–∞ / CVw (intrasubject coefficient of variation), C max: Group 1, Treatment A/B
Method in brief: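 Single-centre, open-label, randomized two-period crossover in healthy adult men and women. Single oral doses were given after an overnight fast of at least 10 h: fixed-dose tablet (10/40 mg) versus 10 mg macitentan plus 40 mg Canadian-sourced tadalafil tablets. Plasma was sampled predose to 216 h and assayed by LC-MS/MS. Noncompartmental PK gave GMR 90% CIs against 80.00–125.00 limits and intrasubject CV.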

[2] = Food effect part; format: in vivo, human (healthy adult subjects); settings: for Geometric means ratio, AUC0–last / Geometric means ratio, AUC0–∞ / Geometric means ratio, C max: Treatment C/D; for t 1/2 / AUC(0-t) / AUC(0-inf) / mean C max higher under fed (test) compared with fasted (reference) conditions: Group 2, FDC; for CVw (intrasubject coefficient of variation), AUC0–last / CVw (intrasubject coefficient of variation), AUC0–∞ / CVw (intrasubject coefficient of variation), C max: Group 2, Treatment C/D; for AUC(0-t): AUC0–last; for AUC(0-inf): AUC0–∞; for mean C max higher under fed (test) compared with fasted (reference) conditions: arithmetic means
Method in brief: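 Healthy adults in a randomized two-way crossover, sequence C-D or D-C. Single oral fixed-dose tablet (10/40 mg) was given fed or fasted; both arms fasted overnight for at least 10 h. Fed dosing followed a high-fat, high-calorie breakfast per FDA guidance, eaten within 30 min. Plasma was sampled predose to 216 h and assayed by LC-MS/MS. Noncompartmental PK gave GMR 90% CIs against 80.00–125.00 limits.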

[3] = Stability in plasma samples; format: in vitro ADME, human
[4] = no reference given; cited from earlier work
[5] = cited from earlier work
[6] = Group 1, FDC, fasted (Treatment A)
[7] = Group 1, free combination, fasted (Treatment B)
[8] = both, human, plasma, oral, Group 1, FDC, fasted (Treatment A)
[9] = both, human, plasma, oral, Group 1, free combination, fasted (Treatment B)
[10] = fasted (Treatment D), mean (SD)
[11] = both, human, plasma, oral, fed (Treatment C), mean (SD)
[12] = both, human, plasma, oral, fasted (Treatment D), mean (SD)
[13] = in the presence of macitentan and metabolite

Row | Compound | t 1/2 [1, 6] | t 1/2 [1, 7] | AUC(0-t) [1, 8] [ng·h/mL] | AUC(0-t) [1, 9] [ng·h/mL] | AUC(0-inf) [1, 8] [ng·h/mL] | AUC(0-inf) [1, 9] [ng·h/mL] | Geometric means ratio, AUC0–last ([2]; Group 2, FDC fed vs. fasted) [%] | Geometric means ratio, AUC0–∞ ([2]; Group 2, FDC fed vs. fasted) [%] | Geometric means ratio, C max ([2]; Group 2, FDC fed vs. fasted) [%] | t 1/2 [2, 10] | t 1/2 ([2]; fed (Treatment C), mean (SD)) | CVw (intrasubject coefficient of variation), AUC0–last [2] [%] | CVw (intrasubject coefficient of variation), AUC0–∞ [2] [%] | CVw (intrasubject coefficient of variation), C max [2] [%] | AUC(0-t) [2, 11] [ng·h/mL] | AUC(0-inf) [2, 12] [ng·h/mL] | AUC(0-inf) [2, 11] [ng·h/mL] | stability in plasma samples at room temperature ([3]; in the presence of tadalafil) | stability in plasma samples, freeze/thaw cycles ([3]; in the presence of tadalafil) [freeze/thaw cycles] | Geometric means ratio, AUC0–last [1] [%] | also measured
1 | NS(=O)(=O)Nc1ncnc(OCCOc2ncc(Br)cn2)c1-c1ccc(Br)cc1 [Aprocitentan] | 50.7 (9.99) h | 49.4 (6.92) h | 20900 | 20800 | 22600 | 22500 | 104.50 | 103.98 | 107.25 | 49.7 (7.63) h | 49.4 (6.02) h | 7.2 | 7.0 | 7.4 | 18900 | 19500 | 20300 | at least 26 h | 5 |  | C max ([2]; Group 2, FDC 10/40 mg, fasted (Treatment D), mean (SD)): 165 (29.3) ng/ml; 90% CI of GMRs for all 3 PK parameters versus equivalence limits ([2]; Group 2, FDC fed vs. fasted): within the equivalence limits
2 | CCCNS(=O)(=O)Nc1ncnc(OCCOc2ncc(Br)cn2)c1-c1ccc(Br)cc1 [Macitentan] | 13.9 (2.87) h |  | 5850 | 5800 | 5930 | 5900 | 102.32 | 102.13 | 116.10 |  | 14.1 (2.50) h | 6.6 | 6.4 | 12.4 | 6430 | 6340 | 6540 | at least 26 h | 5 | 100.96 | Geometric means ratio, AUC0–∞ [1]: 100.66%; Geometric means ratio, C max [1]: 101.49%; CVw (intrasubject coefficient of variation), AUC0–last [1]: 9.6%; CVw (intrasubject coefficient of variation), AUC0–∞ [1]: 9.5%; CVw (intrasubject coefficient of variation), C max [1]: 11.2%; Tmax ([1]; Group 1, free combination, fasted (Treatment B), median (range)): 10.0 (3.55–12.0) h; Tmax ([1]; both, human, plasma, oral): 10 h; half-life ([1]; both, human, plasma, oral): 14.6 h; 90% CI for the GMR of C max versus equivalence limits (80.00% to 125.00%) ([2]; Group 2, FDC fed vs. fasted): outside the equivalence limits; C max geometric means ratio, test higher compared to reference ([2]; Group 2, FDC fed vs. fasted): 16.10%; mean C max higher under fed (test) compared with fasted (reference) conditions [2]: approximately 15.9%; Tmax ([2]; both, human, plasma, oral): 10 h; half-life ([2]; both, human, plasma, oral): 15.5 h; AUC(0-t) [2, 12]: 6220 ng·h/mL; biopharmaceutical classification system (BCS) class [4]: 2
3 | CN1CC(=O)N2[C@H](c3ccc4c(c3)OCO4)c3[nH]c4ccccc4c3C[C@@H]2C1=O [Tadalafil] | 22.8 (7.76) h | 22.7 (7.26) h | 20600 | 20800 | 20700 | 20900 | 111.07 | 111.04 | 144.97 | 23.4 (6.64) h |  | 9.9 | 9.9 | 17.7 | 22300 | 19900 | 22500 |  |  | 98.87 | Geometric means ratio, AUC0–∞ [1]: 98.82%; Geometric means ratio, C max [1]: 88.30%; CVw (intrasubject coefficient of variation), AUC0–last [1]: 11.3%; CVw (intrasubject coefficient of variation), AUC0–∞ [1]: 11.3%; CVw (intrasubject coefficient of variation), C max [1]: 16.1%; Tmax ([1]; both, human, plasma, oral): 2.5 h; geometric mean of tadalafil C max under fed conditions ([5]; tadalafil alone, fed): 586 ng/mL; C max ([5]; tadalafil in a fasted state, another study): 614 ng/mL; intersubject variability in C max ([2]; FDC under fasting conditions): 34.0%; C max geometric means ratio, test higher compared to reference ([2]; Group 2, FDC fed vs. fasted): 45% and 44.97%; mean C max higher under fed (test) compared with fasted (reference) conditions [2]: approximately 42.5%; Tmax ([2]; both, human, plasma, oral): 2.5 h; half-life ([2]; both, human, plasma, oral): 24.5 h; AUC(0-t) [2, 12]: 19700 ng·h/mL; Cmax ([2]; both, human, plasma, oral, geometric mean of tadalafil C max under fed conditions, FDC formulation, fed): 666 ng/mL; ratio of geometric mean tadalafil C max, FDC formulation vs. tadalafil ([2]; fed conditions, 666 ng/ml vs. 586 ng/ml (ref 21)): 1.14; stability in plasma samples at room temperature [3, 13]: at least 24 h; stability in plasma samples at −20 and −70℃ [3, 13]: 127 days; stability in plasma samples, freeze/thaw cycles [3, 13]: 5 freeze/thaw cycles; biopharmaceutical classification system (BCS) class [4]: 2
